The test system of series [1] is Mycobacterium tuberculosis. The series is described as follows: Antimicrobial activity against Mycobacterium tuberculosis H37Rv ATCC 27294 after 28 days by two-fold agar dilution method in presence of verapamil. The settings on record: H37Rv ATCC 27294, 672 h. In kind it is functional. The gist of the method:
(§1)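 Two-fold serial dilutions in Middlebrook 7H11 agar with OADC supplement, final 50 to 0.78 µg/mL. Inoculum from fresh 7H11/OADC slants, adjusted to 1 mg/mL wet weight in 0.05% Tween 80 saline and diluted 10^-2 (~10^7 cfu/mL), spotted onto drug-containing agar tubes. Incubated at 37 °C; MIC is the lowest concentration inhibiting growth, read at 28 days.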

For series [2], the target named is T1, Enoyl-[acyl-carrier-protein] reductase [NADH] (Mycobacterium tuberculosis) (UniProt P9WGR1).
T1 sequence (whole entry): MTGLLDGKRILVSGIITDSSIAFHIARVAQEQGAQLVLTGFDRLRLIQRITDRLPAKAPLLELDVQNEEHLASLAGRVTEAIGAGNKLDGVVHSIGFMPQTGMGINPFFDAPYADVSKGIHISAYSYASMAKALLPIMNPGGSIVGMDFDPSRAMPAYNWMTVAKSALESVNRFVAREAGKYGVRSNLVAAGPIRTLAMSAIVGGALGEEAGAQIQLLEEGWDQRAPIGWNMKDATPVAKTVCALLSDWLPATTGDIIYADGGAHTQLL
As to the kind of experiment: Inhibition of Mycobacterium tuberculosis recombinant His6-tagged InhA expressed in Escherichia coli BL21(DE3) using 2-trans-decenoyl-CoA as substrate at 10 uM incubated for 2 hrs prior to substrate addition by spectrophotometry. The gist of the method:
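His6-InhA expressed in E. coli BL21(DE3) with 0.1 mM IPTG at 18 °C and purified on Ni-NTA. 70 nM enzyme pre-incubated 2 h with inhibitor at 10 µM in 30 mM PIPES, 150 mM NaCl, pH 6.8, 0.5% DMSO, 25 °C. Reaction started with DD-CoA plus NADH and followed at 340 nm. Initial velocity compared with a no-ligand control; triplicate.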

A short description of series [3]: Cytotoxicity against mouse RAW264.7 cells at 50 uM after 72 hrs by MTT assay. In kind it is cell-based. The settings on record: read-out: INH. The gist of the method: (§2)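 RAW 264.7 macrophages exposed to compound for 72 h. Viability read as MTT conversion to formazan with a non-radioactive cell proliferation kit, reported as percentage growth inhibition.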
Background: Tetrazolium dyes change colour on reduction, which living cells bring about.

The nature of series [4]: Cytotoxicity against mouse RAW264.7 cells at 100 uM after 72 hrs by MTT assay. The settings on record: read-out: INH. In kind it is cell-based. A digest of the protocol: as §2
For series [5], the system named is Mycobacterium tuberculosis. The series is described as follows: Antimicrobial activity against Mycobacterium tuberculosis H37Rv ATCC 27294 after 28 days by two-fold agar dilution method. It counts as functional. The settings on record: H37Rv ATCC 27294, 672 h. The gist of the method: as §1
Background: Agar dilution tests growth on a series of plates holding different concentrations.

Series [6] deals with Mycobacterium tuberculosis. The series is described as follows: Antimicrobial activity against Mycobacterium tuberculosis H37Rv ATCC 27294 after 28 days by two-fold agar dilution method in presence of piperine. In kind it is functional. The settings on record: H37Rv ATCC 27294, 672 h. The gist of the method: as §1
Series [7] concerns the target T2, Enoyl-[acyl-carrier-protein] reductase [NADH] (Mycobacterium tuberculosis, UniProt P9WGR1).
T2 sequence (P9WGR1 whole entry): T1 sequence (whole entry)
As to the kind of experiment: Inhibition of Mycobacterium tuberculosis recombinant His6-tagged InhA expressed in Escherichia coli BL21(DE3) using 2-trans-decenoyl-CoA as substrate incubated for 2 hrs prior to substrate addition by spectrophotometry.

Series [8] addresses T1, Enoyl-[acyl-carrier-protein] reductase [NADH] (Mycobacterium tuberculosis).

By MIC is commonly meant the least concentration at which growth counts as inhibited. The term inhibition denotes the percentage by which the read-out fell short of the control. The term IC50 denotes the concentration that inhibits the measured activity by half.

Values after ≈ are worked out from the molar mass of the structure shown.

In the case of `O=C(Cn1c(=O)oc2cc(Cl)ccc21)Nc1nc2ccccc2s1`, the minimum inhibitory concentration (MIC) in series [1] worked out at 8.68 µM; in series [5], 17.4 µM (≈ 6.25 µg/mL); in series [6], 17.4 µM. The inhibition in series [2] was found to be 58.2%. The cytotoxicity at 72 h, 50 µM in series [3] is 38.7%. In series [4], the cytotoxicity at 72 h, 100 µM stood at 52.5%. Further, the half-inhibitory concentration (IC50) in series [7] is 8.9 µM.
As to `O=C(Cn1c(=O)oc2cc([N+](=O)[O-])ccc21)Nc1ncc([N+](=O)[O-])s1`, the MIC was 8.55 µM in series [1], 17.1 µM (≈ 6.25 µg/mL) in series [5] and 8.55 µM in series [6]. In addition, in series [2], the inhibition is 82.4%. In addition, the cytotoxicity at 72 h, 50 µM in series [3] came to 20.2%. Moreover, the Tm in series [8] came out at 1.9 °C. The cytotoxicity at 72 h, 100 µM in series [4] stood at 43.8%. Moreover, the half-inhibitory concentration (IC50) in series [7] was found to be 5.12 µM.
Turning to `O=C(Cn1c(=O)oc2cc([N+](=O)[O-])ccc21)NCc1ccccn1`, the values for the minimum inhibitory concentration (MIC) in series [1], in series [5] and in series [6] were 38.1 µM, 76.2 µM (≈ 25 µg/mL) and 9.51 µM, respectively. For the same compound, the inhibition in series [2] was 68.1%. In addition, in series [3], the cytotoxicity at 72 h, 50 µM is 21.8%. Further, the cytotoxicity at 72 h, 100 µM in series [4] is 33.4%. In addition, the IC50 in series [7] came to 8.23 µM.
`O=C(Cn1c(=O)oc2cc(Cl)ccc21)Nc1ncc([N+](=O)[O-])s1`: the values for the MIC in series [1], in series [5] and in series [6] were 8.81 µM, 17.6 µM (≈ 6.25 µg/mL) and 17.6 µM, respectively. Also, the inhibition in series [2] was 72.6%. Further, in series [3], the cytotoxicity at 72 h, 50 µM came out at 14.3%. Also, in series [4], the cytotoxicity at 72 h, 100 µM stood at 50.6%. For the same compound, the IC50 in series [7] came to 6.82 µM.

The values are drawn from ChEMBL document CHEMBL3352380, “Development of benzo[d]oxazol-2(3H)-ones derivatives as novel inhibitors of Mycobacterium tuberculosis InhA” (Bioorg Med Chem, 2014).
